From ChEMBL document CHEMBL3243957, “Synthesis and screening of 8-(4'-thiazolyl)purines” (J Med Chem, 1978)
The source made the active and inactive calls. The rule behind the calls is not given here.

Experiments:
Human alphaherpesvirus 1 [1] = assay: Antiviral activity against HSV-1 infected in african green monkey Vero cells assessed as inhibition of viral replication at 10 ug/ml (reference value: 1.2 x 10^6 PFU/ml); format: functional
Human alphaherpesvirus 1 [2] = assay: Antiviral activity against HSV-1 infected in african green monkey Vero cells assessed as inhibition of viral replication at 1 ug/ml (reference value: 1.2 x 10^6 PFU/ml); format: functional
Human alphaherpesvirus 1 [3] = assay: Antiviral activity against HSV-1 infected in african green monkey Vero cells assessed as inhibition of viral replication at 100 ug/ml (reference value: 1.2 x 10^6 PFU/ml); format: functional
Lymphocyte [4] = assay: Immunopotentiation activity in human lymphocytes assessed as increase in cell proliferation at 1 to 100 ug/ml by [3H]thymidine incorporation assay in absence of mitogen phytohemagglutinin; format: functional, cell-based
In short: (§1)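 Lymphocytes were cultured with compound at 1, 10 and 100 µg/mL, with or without a suboptimal concentration of the lectin mitogen phytohemagglutinin. Proliferation was read as tritiated thymidine incorporation.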

Lymphocyte [5] = assay: Immunopotentiation activity in human lymphocytes assessed as increase in cell proliferation at 1 to 100 ug/ml by [3H]thymidine incorporation assay in presence of mitogen phytohemagglutinin; format: functional, cell-based; in short: as §1
Lymphocyte [6] = assay: Inhibition of phytohemagglutinin-induced human lymphocytes proliferation at 100 ug/ml by [3H]thymidine incorporation assay; format: functional, cell-based; in short: as §1
Mus musculus [7] = assay: Antitumor activity against AKR mouse leukemia assessed as increase in survival time at 0.2 to 20 mg/kg, ip; format: functional, organism-based
In short: (§2)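 AKR leukemia-bearing mice were dosed at 0.2, 2.0 and 20 mg/kg, each given by intraperitoneal, oral or subcutaneous routes. The read-out was increase in survival time.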

Mus musculus [8] = assay: Antitumor activity against mouse S180J cells allografted in CD-1 mouse assessed as tumor regression at 1 mg/kg, ip administered six times in consecutive days starting a day after tumor cell inoculation measured 42 days after start of drug treatment; format: functional, organism-based; set-up: dose 1 mg/kg
In short: (§3)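 Female CD-1 mice, in groups of six, were inoculated with 7.5 × 10^5 tumor cells. Starting the day after inoculation, the agent was given ip as a carboxymethylcellulose suspension in saline, once daily for six consecutive days, at different dosages.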

Mus musculus [9] = assay: Antitumor activity against AKR mouse leukemia assessed as increase in survival time at 0.2 to 20 mg/kg, sc; format: functional, organism-based; in short: as §2
Mus musculus [10] = assay: Antitumor activity against mouse S180J cells allografted in CD-1 mouse assessed as tumor regression at 4 mg/kg, ip administered six times in consecutive days starting a day after tumor cell inoculation measured 42 days after start of drug treatment; format: functional, organism-based; set-up: dose 4 mg/kg; in short: as §3
Mus musculus [11] = assay: Antitumor activity against mouse S180J cells allografted in ip dosed CD-1 mouse assessed as tumor regression administered six times in consecutive days starting a day after tumor cell inoculation measured 42 days after start of drug treatment; format: functional, organism-based; in short: as §3
Mus musculus [12] = assay: Antitumor activity against mouse S180J cells allografted in CD-1 mouse assessed as tumor regression at 32 mg/kg, ip administered six times in consecutive days starting a day after tumor cell inoculation measured 42 days after start of drug treatment; format: functional, organism-based; set-up: dose 32 mg/kg; in short: as §3
Mus musculus [13] = assay: Antitumor activity against AKR mouse leukemia assessed as increase in survival time at 0.2 to 20 mg/kg, po; format: functional, organism-based; in short: as §2
Mus musculus [14] = assay: Antitumor activity against mouse S180J cells allografted in CD-1 mouse assessed as tumor regression at 16 mg/kg, ip administered six times in consecutive days starting a day after tumor cell inoculation measured 42 days after start of drug treatment; format: functional, organism-based; set-up: dose 16 mg/kg; in short: as §3
Human alphaherpesvirus 1 [15] = assay: Antiviral activity against HSV-1 infected in african green monkey Vero cells assessed as inhibition of viral replication at 100 ug/ml (reference value: 2.7 x 10^5 PFU/ml); format: functional
Mus musculus [16] = assay: Antitumor activity against mouse S180J cells allografted in CD-1 mouse assessed as tumor regression at 30 mg/kg, ip administered six times in consecutive days starting a day after tumor cell inoculation measured 42 days after start of drug treatment; format: functional, organism-based; set-up: dose 30 mg/kg; in short: as §3
Human alphaherpesvirus 1 [17] = assay: Antiviral activity against HSV-1 infected in african green monkey Vero cells assessed as inhibition of viral replication at 10 ug/ml (reference value: 2.7 x 10^5 PFU/ml); format: functional
Human alphaherpesvirus 1 [18] = assay: Antiviral activity against HSV-1 infected in african green monkey Vero cells assessed as inhibition of viral replication at 1 ug/ml (reference value: 2.7 x 10^5 PFU/ml); format: functional
Mus musculus [19] = assay: Antitumor activity against mouse S180J cells allografted in CD-1 mouse assessed as tumor regression at 10 to 100 mg/kg, ip administered six times in consecutive days starting day after tumor cell inoculation measured 42 days after start of drug treatment; format: functional, organism-based; in short: as §3
Mus musculus [20] = assay: Antitumor activity against mouse S180J cells allografted in CD-1 mouse assessed as tumor regression at 100 mg/kg, ip administered six times in consecutive days starting a day after tumor cell inoculation measured 42 days after start of drug treatment; format: functional, organism-based; set-up: dose 100 mg/kg; in short: as §3
L1210 = assay: Antitumor activity against mouse L1210 cells allografted in mouse assessed as increase in host survival time at 125 mg/kg administered qd for 6 days relative to control; format: functional
In short: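 L1210 mouse leukemia in mice, dosed daily (qd) over a 1 to 125 mg/kg range. Read-out was survival time of treated versus control mice, given as % T/C. Procedure follows previously described methods.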

Mus musculus [21] = assay: Toxicity in mouse L1210 cells allografted mouse up to 500 mg/kg administered qd for 5 days; format: organism-based; set-up: dose 500 mg/kg; conditions: in vivo, 120 h

Clc1ncnc2[nH]c(-c3cscn3)nc12
PFU/ml (Human alphaherpesvirus 1 [1]): 2500000 | PFU/ml (Human alphaherpesvirus 1 [2]): 4000000 | PFU/ml (Human alphaherpesvirus 1 [3]): 2200000 | Activity (Lymphocyte [4]): inactive | Activity (Lymphocyte [5]): inactive | inhibition (Lymphocyte [6]): Active

Oc1ncnc2[nH]c(-c3cscn3)nc12
Activity (Lymphocyte [4]): inactive | Activity (Lymphocyte [5]): inactive | inhibition (Lymphocyte [6]): Active

Sc1ncnc2[nH]c(-c3cscn3)nc12
Activity (Mus musculus [7]): inactive | inhibition (Mus musculus [8]): inactive | Activity (Lymphocyte [4]): inactive | Activity (Mus musculus [9]): inactive | inhibition (Mus musculus [10]): inactive | inhibition (Mus musculus [11]): Active | Activity (Lymphocyte [5]): inactive | inhibition (Mus musculus [12]): inactive | inhibition (Lymphocyte [6]): Active | Activity (Mus musculus [13]): inactive | inhibition (Mus musculus [14]): inactive

Nc1ncnc2[nH]c(-c3cscn3)nc12
PFU/ml (Human alphaherpesvirus 1 [15]): 920000 | inhibition (Mus musculus [16]): inactive | PFU/ml (Human alphaherpesvirus 1 [17]): 850000 | PFU/ml (Human alphaherpesvirus 1 [18]): 320000 | inhibition (Mus musculus [19]): inactive | Activity (Lymphocyte [4]): inactive | Activity (Lymphocyte [5]): inactive | inhibition (Lymphocyte [6]): Active

Nc1nc(S)c2nc(-c3cscn3)[nH]c2n1
inhibition (Mus musculus [16]): inactive | PFU/ml (Human alphaherpesvirus 1 [1]): 5300000 | PFU/ml (Human alphaherpesvirus 1 [2]): 3500000 | PFU/ml (Human alphaherpesvirus 1 [3]): 820000 | inhibition (Mus musculus [20]): inactive | Activity (Lymphocyte [4]): inactive | inhibition (Mus musculus [11]): Active | Activity (Lymphocyte [5]): inactive | inhibition (Lymphocyte [6]): Active

ONc1ncnc2[nH]c(-c3cscn3)nc12
T/C (L1210): 129% | Activity (Mus musculus [21]): Non-toxic

c1ncc2nc(-c3cscn3)[nH]c2n1
inhibition (Mus musculus [19]): inactive | Activity (Lymphocyte [4]): inactive | Activity (Lymphocyte [5]): inactive | inhibition (Lymphocyte [6]): Active
